Source: ChEMBL document CHEMBL4028857, “Anchimerically Activated ProTides as Inhibitors of Cap-Dependent Translation and Inducers of Chemosensitization in Mantle Cell Lymphoma” (J Med Chem, 2017)
Active and inactive are the calls of the source. No cut-off for these calls is given here.

Columns and labels:
[1] = target: Eukaryotic translation initiation factor 4E (Homo sapiens) (UniProt P06730); assay: Inhibition of eIF4E in human Mino cells assessed as down regulation of c-Myc protein expression at 100 uM after 48 hrs in presence of ibrutinib by Western blot analysis; assay type: cell-based
How it was run: (§1)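 MCL lines treated 48 h with compound; protein quantified and Western blotted with eIF4E, eIF4G, actin, c-Myc and Bcl-2 antibodies.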

[2] = AUC (0 to 8 hrs) in Sprague-Dawley rat plasma at 2.5 mg/kg, iv by LC-MS/MS analysis; assay type: ADME, organism-based; parameters: time < 8 hr, dose 2.5 mg/kg, route intravenous
How it was run: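 Female Sprague-Dawley rats (250-274 g, n=3, catheterized femoral/jugular veins) dosed once p.o. by gavage (25 mg/kg) then, after a 3-day washout, i.v. (2.5 mg/kg). Formulation: 10 mg/mL in 0.5% aqueous CMC with 5% DMSO. Serial blood draws to 480 min into K2EDTA; plasma protein-precipitated with acetonitrile plus internal standards; LC-MS/MS (positive MRM); non-compartmental PK; %F from dose-normalized AUC per rat.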

[3] = Volume of distribution in Sprague-Dawley rat at 2.5 mg/kg, iv by LC-MS/MS analysis; assay type: ADME, organism-based; conditions: in vivo
How it was run: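 Female Sprague-Dawley rats (n=3, 250-274 g) with catheters; compound in 0.5% aqueous CMC with 5% DMSO given as a single i.v. injection, 2.5 mg/kg. Blood drawn at 0–480 min into K2EDTA tubes. Plasma precipitated with acetonitrile containing internal standards, then LC-MS/MS in positive MRM mode. Parameters from non-compartmental analysis.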

[4] = target: Eukaryotic translation initiation factor 4E (Homo sapiens) (UniProt P06730); assay: Inhibition of eIF4E in human Mino cells assessed as potentiation of dexamethasone induced antiproliferation at 100 uM preincubated for 48 hrs followed by thymidine addition measure after 16 hrs by Thymidine incorporation assay; assay type: cell-based
How it was run: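 MCL lines treated 48 h with compound re-added daily, alone or with co-drug (ibrutinib 25 µM where used), then thymidine added for a further 16 h; proliferation read as thymidine incorporation.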

[5] = target: Eukaryotic translation initiation factor 4E (Homo sapiens) (UniProt P06730); assay: Inhibition of eIF4E in human Z138 cells assessed as disruption of interaction between protein and mRNA 5'-cap at 10 to 100 uM by m7GTP pull-down assay; assay type: cell-based
How it was run: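 Eight to ten million treated MCL cells washed in cold PBS, lysed in cap binding buffer, and eIF4E binding captured on m7GTP-Sepharose beads (pull-down).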

[6] = target: Eukaryotic translation initiation factor 4E (Homo sapiens) (UniProt P06730); assay: Inhibition of eIF4E in human GRANTA-519 cells assessed as down regulation of Bcl-2 protein expression at 50 to 200 uM after 48 hrs by Western blot method; assay type: cell-based; how it was run: as §1
[7] = target: Adenosine 5'-monophosphoramidase HINT1 (Homo sapiens, UniProt P49773); assay: Prodrug activation in human Z138 cells assessed as Hint1 mediated 2-amino-7-(2-(4-chlorophenoxy)ethyl)-9-((2R,3R,4S,5R)-3,4-dihydroxy-5-(phosphonooxymethyl)tetrahydrofuran-2-yl)-6-oxo-6,9-dihydro-1H-purin-7-ium formation per 5 million cells at 150 uM after 12 hrs by LC-MS/MS analysis; assay type: cell-based
How it was run: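 Mantle cell lymphoma cells (five million) grown in RPMI with 10% FBS, penicillin/streptomycin and L-glutamine at 37 °C, 5% CO2, then exposed to 150 µM compound for 12 h at 37 °C. Washed with ice-cold PBS, pellet extracted in MeOH/NH4OAc (60:40) with 80 fmol internal standards, three liquid-N2 freeze–thaw cycles, filtered, dried, redissolved in 20 mM HEPES pH 7.2. Analysed by LC-MS/MS against a standard curve.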

Sequence of Eukaryotic translation initiation factor 4E (Homo sapiens) (P06730 whole entry): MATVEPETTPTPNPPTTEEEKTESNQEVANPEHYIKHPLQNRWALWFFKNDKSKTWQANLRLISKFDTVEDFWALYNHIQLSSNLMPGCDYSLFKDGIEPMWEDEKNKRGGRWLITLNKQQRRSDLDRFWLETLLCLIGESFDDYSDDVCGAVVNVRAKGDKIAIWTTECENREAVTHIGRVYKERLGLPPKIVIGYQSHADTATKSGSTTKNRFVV
Sequence of Adenosine 5'-monophosphoramidase HINT1 (P49773 whole entry): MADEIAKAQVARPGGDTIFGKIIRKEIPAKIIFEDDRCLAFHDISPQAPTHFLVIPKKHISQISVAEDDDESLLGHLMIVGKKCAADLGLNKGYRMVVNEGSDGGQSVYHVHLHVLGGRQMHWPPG

SMILES: CSCCOP(=O)(NCCc1c[nH]c2ccccc12)OC[C@H]1O[C@@H](n2c[n+](CCOc3ccc(Cl)cc3)c3c(=O)[nH]c(N)nc32)[C@H](O)[C@@H]1O (some centres not stated)
- inhibition [1]: Active
- AUC(0-t) at 8 h [2]: 23.3 ng·h/mL
- Vd [3]: 205 L/kg
- inhibition [4]: Active
- inhibition [5]: Active
- inhibition [6]: inactive
- Drug metabolism [7]: 272 pmol
